Consider three molecules from ChEMBL document CHEMBL1125733, “Fluoronaphthyridines and -quinolones as antibacterial agents. 3. Synthesis and structure-activity relationships of new 1-(1,1-dimethyl-2-fluoroethyl), 1-[1-methyl-1-(fluoromethyl)-2-fluoroethyl], and 1-[1,1-(difluoromethyl)-2-fluoroethyl] substituted derivatives” (J Med Chem, 1991).

The subject of one data set is Serratia marcescens. Nature of the data set: In vitro antibacterial activity (minimum inhibitory concentration) against Serratia marcescens A 20019. In kind it is functional.
A further data set has as its system Proteus mirabilis. Nature of the data set: In vitro antibacterial activity (minimum inhibitory concentration, MIC) against Proteus mirabilis A 9900. In kind it is functional.
The test system of data set [1] is Enterococcus faecalis. Nature of the data set: In vitro antibacterial activity against Enterococcus faecalis A 9809. Type of data set: functional.
Another data set deals with Enterobacter cloacae. Description: In vitro antibacterial activity against Enterobacter cloacae A 9656. Type of data set: functional.
A short description of data set [2]: in vivo. The note with it: dog, po, 25 mg/kg.
The subject of data set [3] is Mus musculus. Description: Compound was evaluated in vivo in urine sample collected over 24 hours for its concentration after 40 mg/kg peroral administration to mice. The note with it: route oral. Type of data set: functional. In outline: (§1)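 Mice were dosed at 40 mg/kg, either orally with a blunt needle and syringe or intramuscularly, with separate groups for each route. Blood was drawn from the orbital sinus at 5, 15, 30, 60, 120 and 180 min. Urine was pooled over 24 h. Drug levels were measured by agar disk diffusion microbioassay with Salmonella enteritidis A9531 as the assay organism.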

A further data set deals with Morganella morganii. Nature of the data set: In vitro antibacterial activity against Morganella morganii A 15153. In kind it is functional.
Another data set has as its system Haemophilus influenzae. Description: In vitro antibacterial activity against Haemophilus influenzae A 21515. In kind it is functional.
The subject of data set [4] is Staphylococcus aureus. Description: In vitro antibacterial activity against Staphylococcus aureus A 24227. Type of data set: functional.
In data set [5] the test system is Staphylococcus aureus. Description: In vitro antibacterial activity (minimum inhibitory concentration, MIC) against Staphylococcus aureus A 9537. Type of data set: functional.
For a further data set, the system named is Klebsiella pneumoniae. Description: In vitro antibacterial activity against Klebsiella pneumoniae A 9664. In kind it is functional.
Data set [6] deals with Canis familiaris. Nature of the data set: Compound was evaluated in vivo in urine sample collected over 24 hours for its concentration after 25 mg/kg peroral administration to dogs. The note with it: route oral.
Data set [7] deals with Pseudomonas aeruginosa. Description: Compound was tested in vitro for its antibacterial activity (minimum inhibitory concentration, MIC) against Pseudomonas aeruginosa A 9843. In kind it is functional.
In data set [8] the test system is Escherichia coli. Description: In vitro antibacterial activity against Escherichia coli A 15119. In kind it is functional.
The test system of data set [9] is Staphylococcus aureus. Description: Compound was tested for the dose to protect 50% of mice from lethal infection against Staphylococcus aureus A 9606 after peroral administration to OF1-strain of female Swiss mice. Conditions: po, read-out: PD50. In kind it is functional. The method in brief:
(§2)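 Compounds dissolved in sterile water and given orally to female OF1 Swiss mice weighing 18-25 g, five mice per group.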

The subject of data set [10] is Mus musculus. Nature of the data set: Compound was evaluated in vivo in blood samples from the orbital sinus for its concentration using Area under the time-concentration curve after 40 mg/kg intramuscular administration to mice. Type of data set: ADME, organism-based. Also on record: dose 40 mg/kg, route intramuscular. Conditions: im. In outline:
as §1

Data set [11] can be described thus: Compound was evaluated in vivo in blood samples from the orbital sinus for its concentration after a intramuscular administration 40 mg/kg in mice. The note with it: mouse, im. Type of data set: ADME, organism-based. Also on record: dose 40 mg/kg, route intramuscular. In outline:
as §1

Data set [12] is described as follows: in vivo. The note with it: dog, po, 25 mg/kg. The source holds these as a separate data set.
Data set [13] is filed under the species Mus musculus. The note with it: in vivo, po, 40 mg/kg.
The nature of data set [14]: Compound was evaluated in vivo in blood samples from the orbital sinus for its half life after 40 mg/kg of intramuscular administration in mice. In kind it is ADME, organism-based. Also on record: dose 40 mg/kg, route intramuscular. Conditions: mouse, im.
For data set [15], the system named is Pseudomonas aeruginosa. Nature of the data set: Compound was tested for the dose to protect 50% of mice from lethal infection against Pseudomonas aeruginosa A9843 after peroral administration to OF1-strain of female Swiss mice. Type of data set: functional. Conditions: po, read-out: PD50. The method in brief:
as §2

For data set [16], the species on record is Canis familiaris. The note with it: dog, in vivo, po, 25 mg/kg.
The nature of data set [17]: Compound was tested for the dose to protect 50% of mice from lethal infection against Streptococcus pneumoniae after peroral administration to OF1-strain of female Swiss mice. The note with it: po, read-out: PD50. In kind it is functional. In outline: as §2
The next data set relates to Bacteroides fragilis. Nature of the data set: Compound was tested in vitro for its antibacterial activity (minimum inhibitory concentration) against Bacteroides fragilis A 22862. In kind it is functional. Conditions: A22862.
The nature of data set [18]: in vivo. The note with it: mouse, blood, po, 40 mg/kg.
Another data set has as its system Streptococcus pneumoniae. Nature of the data set: In vitro antibacterial activity against Streptococcus pneumoniae A 9585. In kind it is functional.
For data set [19], the system named is Mus musculus. Nature of the data set: Compound was evaluated in vivo in urine sample collected over 24 hours for its concentration after 40 mg/kg intramuscular administration to mice. In kind it is functional. The method in brief:
as §1

Data set [20] is described as follows: Compound was evaluated in vivo in blood samples from the orbital sinus for its concentration after a peroral administration of 40 mg/kg in mice. Type of data set: ADME, organism-based. Also on record: dose 40 mg/kg, route oral. Conditions: mouse, po. The method in brief: as §1
Data set [21] deals with Mus musculus. Description: Compound was evaluated in vivo in urine sample collected over 24 hours for its concentration after 40 mg/kg an intramuscular administration to mice. In kind it is functional. The method in brief: as §1
The nature of data set [22]: Compound was evaluated in vivo in blood samples from the orbital sinus for its concentration after an intramuscular administration of 40 mg/kg in mice. Type of data set: ADME, organism-based. Also on record: dose 40 mg/kg, route intramuscular. The note with it: mouse, im. The method in brief:
as §1

For data set [23], the system named is Escherichia coli. Description: Compound was tested for the dose to protect 50% of mice from lethal infection against Escherichia coli A 15119 after peroral administration to OF1-strain of female Swiss mice. In kind it is functional. The note with it: po, read-out: PD50. In outline: as §2
A short description of data set [24]: in vivo. The note with it: mouse, blood, po, 40 mg/kg. The source holds these as a separate data set.
Data set [25] concerns Enterococcus faecalis. Nature of the data set: Compound was tested in vitro for its antibacterial activity (minimum inhibitory concentration) against Enterococcus faecalis A 9809 (gram positive). Type of data set: functional.

In brackets after ≈: the same amount, converted by molar mass.

In general, Cmax refers to the maximum level reached in the sampled fluid or tissue. In general, AUC refers to the area under the concentration-time curve, a measure of exposure. Low readings indicate low exposure, high ones high exposure. By half-life is commonly meant the time in which the quantity being followed falls by half. Low values mean rapid decline, high ones slow decline. With `CC(C)(CF)n1cc(C(=O)O)c(=O)c2cc(F)c(N3CC[C@H](N)C3)cc21.CS(=O)(=O)O`, the S was found to be 370 µg/mL. Besides, in the data set with Serratia marcescens, the MIC is 0.016 µg/mL. In the data set on Proteus mirabilis, this molecule came in with an MIC of 0.004 µg/mL. Further, the MIC against Enterococcus faecalis [1] stood at 0.13 µg/mL. In addition, in the data set with Enterobacter cloacae, the MIC was found to be 0.004 µg/mL. In “in vivo [2]”, the Cmax stood at 600 ng/mL. In the data set on Mus musculus [3], this molecule gave a UR of 4%. The MIC in the data set on Morganella morganii was 0.002 µg/mL. In the data set on Haemophilus influenzae, this molecule came in with an MIC of 0.016 µg/mL. The MIC in the data set on Staphylococcus aureus [4] is 0.016 µg/mL. The MIC in the data set with Staphylococcus aureus [5] amounted to 0.03 µg/mL. Further, the MIC against Klebsiella pneumoniae stood at 0.004 µg/mL. The UR in the data set on Canis familiaris [6] came out at 4.6%. In addition, the MIC in the data set with Pseudomonas aeruginosa [7] worked out at 0.13 µg/mL. Besides, the MIC against Escherichia coli [8] amounted to 0.002 µg/mL. For the same molecule, the ED50 in the data set with Staphylococcus aureus [9] turned out to be 26.4 mg/kg. In addition, in the data set with Mus musculus [10], the AUC was 14000 ng·h/mL. For the same molecule, the Cmax in data set [11] is 8000 ng/mL. This molecule also showed a half-life in “in vivo [12]” of 7 h. Besides, the AUC in the data set filed under Mus musculus [13] turned out to be 600 ng·h/mL. The molecule also came in with a half-life in data set [14] of 1.82 h. Further, in the data set on Pseudomonas aeruginosa [15], the ED50 turned out to be 23.7 mg/kg. In the data set listed under Canis familiaris [16], this molecule had an area under the curve (AUC) of 7300 ng·h/mL. In addition, the ED50 in data set [17] was over 50 mg/kg. Besides, the MIC against Bacteroides fragilis amounted to 2 µg/mL. For the same molecule, the Cmax in the data set “in vivo [18]” is 1000 ng/mL. In addition, the MIC against Streptococcus pneumoniae came out at 0.06 µg/mL. The same molecule yielded a UR with Mus musculus [19] of 27%.
The molecule `CC(C)(C)n1cc(C(=O)O)c(=O)c2cc(F)c(N3CC[C@H](N)C3)cc21.CS(=O)(=O)O` registered an S of 250 µg/mL. The molecule further showed a Cmax in data set [20] of 3000 ng/mL. For the same molecule, the MIC against Serratia marcescens was found to be 0.13 µg/mL. The molecule also displayed a UR with Mus musculus [21] of 24%. For the same molecule, in the data set with Proteus mirabilis, the MIC turned out to be 0.06 µg/mL. In addition, the MIC with Enterococcus faecalis [1] is 0.13 µg/mL. Moreover, in the data set on Enterobacter cloacae, the MIC was determined as 0.06 µg/mL. In “in vivo [2]”, this molecule displayed a Cmax of 2800 ng/mL. The UR with Mus musculus [3] was found to be 14%. The MIC against Morganella morganii was found to be 0.13 µg/mL. The MIC against Haemophilus influenzae was determined as 0.008 µg/mL. For the same molecule, in the data set on Staphylococcus aureus [4], the MIC turned out to be 0.03 µg/mL. This molecule came in with an MIC in the data set with Staphylococcus aureus [5] of 0.008 µg/mL. In addition, the MIC in the data set on Klebsiella pneumoniae stood at 0.5 µg/mL. Also, the highest level in data set [22] (Cmax) was 6000 ng/mL. Further, the UR with Canis familiaris [6] is listed as 7.7%. In the data set with Pseudomonas aeruginosa [7], this molecule came in with an MIC of 0.25 µg/mL. The MIC in the data set with Escherichia coli [8] worked out at 0.016 µg/mL. Also, in the data set with Staphylococcus aureus [9], the ED50 came to 14.4 mg/kg. In addition, the ED50 in the data set with Escherichia coli [23] turned out to be 9.5 mg/kg. Besides, the AUC with Mus musculus [10] came out at 15000 ng·h/mL. The molecule also gave a half-life in the data set “in vivo [12]” of 4 h. Besides, in the data set filed under Mus musculus [13], the AUC was 5000 ng·h/mL. For the same molecule, the half-life in data set [14] was determined as 0.9 h. Also, the ED50 in the data set on Pseudomonas aeruginosa [15] turned out to be 10.2 mg/kg. Besides, in the data set filed under Canis familiaris [16], the AUC stood at 30000 ng·h/mL. In [17], the ED50 is over 25 mg/kg. This molecule also yielded an MIC against Bacteroides fragilis of 8 µg/mL. The same molecule had a half-life in “in vivo [24]” of 1.1 h. In the data set with Streptococcus pneumoniae, this molecule returned an MIC of 0.06 µg/mL.
Regarding `CC(C)(C)n1cc(C(=O)O)c(=O)c2cc(F)c(N3C[C@H]4CC3CN4)cc21`, the MIC in the data set on Serratia marcescens is 4 µg/mL (≈ 11.1 µM); in the data set on Proteus mirabilis it was 4 µg/mL (≈ 11.1 µM); in the data set on Enterobacter cloacae, 0.25 µg/mL (≈ 0.696 µM); against Morganella morganii it was 2 µg/mL (≈ 5.56 µM); against Staphylococcus aureus [5] it was 0.5 µg/mL (≈ 1.39 µM); with Klebsiella pneumoniae it was 0.13 µg/mL (≈ 0.362 µM). Moreover, the MIC was determined as 0.5 µg/mL (≈ 1.39 µM) against Pseudomonas aeruginosa [7], 0.5 µg/mL (≈ 1.39 µM) with Escherichia coli [8] and 2 µg/mL (≈ 5.56 µM) in the data set with Enterococcus faecalis [25].
